Screening data deposited in PubChem by several laboratories.
NR1D1 modulator – Rev-erb alpha (human) modulation | Rev-erbα–FITC-DNA binding, fluorescence polarization, 90 min | activity, % at 10 µM | hit rate 0.79% among 370,000;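 active means activity above about 14%, limit read from the data; passing the limit was not always enough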;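 further: 0% = DMSO wells with 35 nM protein and 100% = DMSO wells with 750 nM protein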
Target sequence (P20393 whole entry, looked up): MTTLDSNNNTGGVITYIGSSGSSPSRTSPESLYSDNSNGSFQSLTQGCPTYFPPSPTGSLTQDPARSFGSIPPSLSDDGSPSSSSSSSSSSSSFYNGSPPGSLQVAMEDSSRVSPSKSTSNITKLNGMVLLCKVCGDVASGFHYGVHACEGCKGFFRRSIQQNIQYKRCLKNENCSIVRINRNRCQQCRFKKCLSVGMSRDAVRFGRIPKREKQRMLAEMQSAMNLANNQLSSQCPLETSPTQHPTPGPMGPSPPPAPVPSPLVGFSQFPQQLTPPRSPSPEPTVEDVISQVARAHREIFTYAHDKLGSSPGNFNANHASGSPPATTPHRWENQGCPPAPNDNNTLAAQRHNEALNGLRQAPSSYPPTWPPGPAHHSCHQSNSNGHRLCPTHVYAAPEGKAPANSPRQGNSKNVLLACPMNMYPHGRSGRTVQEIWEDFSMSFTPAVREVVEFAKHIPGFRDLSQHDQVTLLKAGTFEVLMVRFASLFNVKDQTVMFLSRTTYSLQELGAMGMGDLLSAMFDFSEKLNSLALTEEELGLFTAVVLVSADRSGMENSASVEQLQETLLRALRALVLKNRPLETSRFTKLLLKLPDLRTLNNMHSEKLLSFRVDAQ
iPSC survival up – enhancers of human iPSC single-cell survival; hiPSC single-cell survival, ATPlite luminescence; 100% = ROCK inhibitor wells, 0% = DMSO; survival enhancement, % at 20 µM; hit rate 0.044% among 360,000; AID 602274; in the data active means survival enhancement above about 18%;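 further: cells exposed to compounds for 16 hours before the ATP read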
TAG inh – reduces triacylglycerol accumulation in H9c2 cells | hit rate 0.66% among 230,000 | inhibition, % at 12.5 µM | Nile Red lipid (TAG) fluorescence; cells loaded with 200 µM oleic acid;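 active means pattern-corrected inhibition of lipid staining of at least 50% with the nuclear-stain viability signal not falling by more than 50%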;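 further: 0% = DMSO wells and 100% = triacsin C control wells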
PG9 Ab binder – small molecules binding HIV-1 gp120 antibody PG9. TR-FRET gp120-PG9 antibody binding. inhibition, % at 6.7 µM. hit rate 0.43% among 360,000. AID 624416; in the data active means inhibition above about 8.5%
MIN6 prolif – MIN6 beta-cell proliferation induction. MIN6 cells proliferation, ATPlite luminescence, 48 h; cells starved in 0.2% serum; 100% = growth in 10% serum. proliferation, % at 10 µM. hit rate 0.29% among 330,000;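 active means compounds whose signal lies at least 3.5 SD above the mean of all wells on their plate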;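 further: 0% = DMSO-treated cells in low-serum medium and 100% = 10% serum control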
T cruzi repl – blocks replication of Trypanosoma cruzi | T. cruzi beta-gal in NIH3T3, luminescence, 90 h | inhibition, % (no concentration beside the values) | hit rate 1.4% among 300,000 | AID 1885;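 active means mean inhibition across valid replicates above about 55%, limit read from the data; inconclusive means mean below that limit but half or more replicates reach it; inactive means mean below it, under half of replicates reach it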;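 further: signal also drops with host cell toxicity which is not excluded here; 0% = plate median of DMSO wells and 100% = zero luminescence signal; higher percent means less beta-gal luminescence so fewer parasites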
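Incubation – ≥90 h infection period, 3 h prior cell attachment · System – NIH/3T3 fibroblasts plus reporter T. cruzi · Doses – compound pinned at 50 nL/well, DMSO · Read-out basis – percent inhibition of parasite-derived β-gal signal · Signal – luminescent β-galactosidase signal after 60 min lysis · Also added – 5000 T. cruzi trypomastigotes/well · Medium – Low-serum DMEM with 2% FBS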
* = called active by the depositor; ? = inconclusive; nt = no result given. Most compounds without a hit are left out; they make up all but 2.9% or so of the library.

SMILES	NR1D1 modulator	iPSC survival up	TAG inh	PG9 Ab binder	MIN6 prolif	T cruzi repl
O=C(Nc1ncc(S(=O)(=O)c2ccc([N+](=O)[O-])cc2)s1)c1ccc2ccccc2c1	1.7	0.3	nt	-3.3	-2.8	55.0*
Clc1ccc(-c2nnnn2-c2ccc(Cl)cc2)cc1	-0.1	0.3	-10.0	0.2	0.7	3.2
CN(C)CCCNc1cn[nH]c(=O)c1Cl	-4.5	1.9	nt	0.5	-2.3	70.3*
CCCc1sc(N/N=C/c2ccccn2)nc1-c1ccc(F)cc1	nt	-1.3	nt	nt	-4.4	54.8*
CC(=O)Nc1cccc(-c2ccnc3c2CC(C)(C(=O)NCc2cccc(Cl)c2)O3)c1 (centres undefined)	4.1	-0.3	19.8	0.2	nt	nt
CCN(CC)CCNCc1cc(Br)ccc1OCC(=O)NCc1ccccc1	6.9	-2.3	7.2	0.5	-0.5	16.0
Cc1cc(C)c2nc(N3CCC(C(=O)NCC4CCCO4)CC3)sc2c1 (centres undefined)	9.3	1.8	nt	0.6	-0.8	-4.5
COc1ccc(-c2cc(C(=O)N3CCN(c4cccc(C)c4C)CC3)c3ccccc3n2)cc1OC	nt	-0.3	18.7	nt	-6.5	62.3*
CC(C)(C)NC(=O)CN(C(=O)CCC(=O)Nc1nccs1)c1ccc2c(c1)OCCO2	-6.4	1.0	nt	-2.5	-1.4	0.2
CN(C)CCCOc1ccc(Cl)cc1Br	-3.0	3.1	nt	-4.5	2.0	67.6*
O=C(CSc1nncn1-c1cccnc1)Nc1cccc([N+](=O)[O-])c1	0.0	-0.5	nt	-1.8	1.4	-4.9
Cc1[nH]c2ccc(-c3nnc(SCC(=O)N4CCCc5ccccc54)o3)cc2c1C	8.1	0.7	nt	-1.4	-3.0	78.9*
FC(F)(F)c1cccc(-c2cc(C3CCNCC3)[nH]n2)c1	-2.9	0.1	nt	-0.6	-4.0	55.8*
COC(=O)C1CCN(Cc2nnc(-c3ccccc3)o2)CC1	1.3	2.0	nt	-0.9	3.5	-8.6
CSc1nc2ccc(NC(=O)c3nn(C(C)C)c(=O)c4ccccc34)cc2s1	-2.1	-0.5	-0.5	-2.4	8.2*	-8.3
Cc1cc(C(=O)CCl)c(C)n1Cc1ccco1	-18.8	0.2	6.9	1.2	-6.5	80.1*
Cc1c(NC(=O)CSCc2ccc(Br)cc2)c(=O)n(-c2ccccc2)n1C	-2.3	0.4	19.5	1.2	-4.7	-10.5
CCN(CC)CCN(C(=O)CCS(=O)(=O)c1ccccc1)c1nc2cc3c(cc2s1)OCO3	8.9	0.1	8.6	-0.4	7.3	59.5*
Cc1nc(SCC(=O)N(C)Cc2ccco2)c2c(C)c(C)sc2n1	-1.5	-2.4	-5.3	0.0	1.1	8.5
COc1ccc(C(=O)CC(Nc2ccc([N+](=O)[O-])cc2)c2ccc(Cl)cc2)cc1 (centres undefined)	5.1	-1.8	nt	-1.4	-5.7	64.2*
CC[n+]1ccccc1/C=C/c1ccc(N(C)C)cc1	16.1	-2.0	-39.0	-15.5	nt	59.4*
O=C(CCCCN1CCCCC1)c1ccc2c(c1)Cc1ccccc1-2	0.3	-0.4	-1.1	-0.8	-6.2	71.4*
Fc1ccc(-c2nc3ccc(Br)cn3c2Cc2cccc(F)c2)cc1	-3.0	-0.6	nt	-1.4	nt	nt
Cn1cc(CN2CCCC(CNC(=O)c3ccc4c(c3)OCO4)C2)c2ccccc21 (centres undefined)	-4.5	-0.7	3.1	-0.5	2.1	66.5*
N#C/C(=C\c1ccc(C(=O)O)cc1)S(=O)(=O)c1cc(Br)ccc1Br	-0.3	-0.5	5.5	-0.9	-1.3	-20.5
SMILES	NR1D1 modulator	iPSC survival up	TAG inh	PG9 Ab binder	MIN6 prolif	T cruzi repl
COc1ccc(-c2cc3nc(C)c(CCC(=O)NCc4ccc(F)cc4)c(C)n3n2)c(OC)c1	-8.9	0.3	12.1	0.4	-2.7	59.8*
COCc1cc(CN2CCCC(CNC(=O)c3ccc(F)cc3)C2)ccc1OC (centres undefined)	4.2	0.0	3.4	-1.9	-1.2	80.8*
Cc1cccc(NC(=O)c2nc[nH]c2C(=O)NCc2ccccc2)c1	-0.6	1.1	-26.4	-0.5	-6.9	nt
O=C(NC(NC(=S)Nc1c(Cl)cccc1Cl)C(Cl)(Cl)Cl)c1cccc([N+](=O)[O-])c1 (centres undefined)	6.9	-0.6	nt	1.5	0.0	58.6*
CCCCN(CC)CCNC(=O)c1nn(-c2ccc(OC)cc2)c(=O)c2c1c1ccccc1n2C	8.4	-5.4	nt	0.0	-6.0	57.4*
COc1ccc(-c2c(-c3ccsc3)oc3ccc(N4CCOCC4)cc23)cn1	3.0	-1.4	1.3	0.0	-5.1	14.3
CC(=O)Nc1ccc(OCC(O)Cn2c3ccccc3c3ccccc32)c(C)c1 (centres undefined)	0.6	-1.5	nt	0.0	-2.5	55.8*
CC(C)COc1ccc(CNC(=S)N/N=C/c2ccc([N+](=O)[O-])cc2)cc1	2.3	-2.2	-12.6	0.6	-3.3	23.9
COc1ccccc1NC(=O)Cc1nnc(SCC(=O)c2ccc(F)cc2)n1C	3.9	-0.1	nt	-3.1	-2.4	-4.3
CCc1ccc(/C=C2\SC(=S)N(CCCC(=O)Nc3ccccn3)C2=O)cc1	-0.6	-3.0	16.0	0.5	-2.9	62.0*
CN1CCN(c2ccc(S(=O)(=O)N3CCCCC3)cc2[N+](=O)[O-])CC1	6.3	0.0	-9.2	0.8	-1.0	68.0*
Cc1ccc(-c2csc(N(CCCN(C)C)C(=O)c3ccco3)n2)cc1	0.8	-0.6	17.1	0.5	-5.8	47.5
COc1ccc(NC(=O)c2[nH]c(C)c(C(C)=O)c2C)cc1S(=O)(=O)Nc1ccc(Br)cc1	6.2	-0.7	11.8	2.2	-2.8	56.4*
CCN(CC)Cc1nc2nc(Cl)c(Cl)nc2[nH]1	-0.7	-3.1	2.0	0.3	nt	nt
CN1CCC(OC(=O)c2ccc(Br)cc2)CC1	1.0	1.6	nt	0.8	0.7	62.4*
Cc1cc2c(n1-c1ccc(Br)cc1)CC(C)(C)CC2=O	-0.2	5.6	nt	-0.6	0.3	57.9*
CC(=O)Nc1cc(NC(C)=O)cc(C(=O)OC(C)C(=O)Nc2ccc(S(=O)(=O)N3CCCC3)cc2)c1 (centres undefined)	-1.8	1.1	16.6	-0.1	1.6	-8.1
CN1CCN(C(=O)c2ccc(N3CCCC3=O)cc2)CC1	0.3	-2.2	7.8	0.7	-4.0	-13.8
Cc1cc(NC(=O)COc2ccc3ccccc3c2Br)no1	4.2	-0.4	-4.0	10.0*	-3.3	nt
Cn1c(=O)c2c(n(Cc3ccccc3)c1=O)NC(=O)C2CC(=O)O (centres undefined)	-3.4	-1.3	1.6	-0.2	-1.0	0.4
O=C(Nc1cccc(-c2nc3ncccc3o2)c1)c1cc2ccccc2o1	-2.6	3.1	29.8	-0.7	-2.7	-9.3
CCOC(=O)c1cc(C)nc(SC)c1C#N	-1.0	-0.2	0.1	-1.2	-1.1	-3.5
CCCn1c(=N)c(C(=O)NCc2ccc3c(c2)OCO3)cc2c(=O)n3cccc(C)c3nc21	4.1	5.5	nt	-0.7	-4.6	64.4*
CCc1ccc(CN2CCCC(CNC(=O)c3cccc(OC)c3OC)C2)cc1 (centres undefined)	4.4	3.9	nt	-0.5	-1.3	61.3*
